In ChEMBL document CHEMBL1138500 (J Med Chem, 2009):
Changes are numbered by the printed parent chain.

How the values were obtained:
[1] = biological target: T1, Lysosomal acid glucosylceramidase (Homo sapiens, UniProt P04062); experiment: Inhibition of human placental beta-glucocerebrosidase
T1 sequence (P04062 whole entry): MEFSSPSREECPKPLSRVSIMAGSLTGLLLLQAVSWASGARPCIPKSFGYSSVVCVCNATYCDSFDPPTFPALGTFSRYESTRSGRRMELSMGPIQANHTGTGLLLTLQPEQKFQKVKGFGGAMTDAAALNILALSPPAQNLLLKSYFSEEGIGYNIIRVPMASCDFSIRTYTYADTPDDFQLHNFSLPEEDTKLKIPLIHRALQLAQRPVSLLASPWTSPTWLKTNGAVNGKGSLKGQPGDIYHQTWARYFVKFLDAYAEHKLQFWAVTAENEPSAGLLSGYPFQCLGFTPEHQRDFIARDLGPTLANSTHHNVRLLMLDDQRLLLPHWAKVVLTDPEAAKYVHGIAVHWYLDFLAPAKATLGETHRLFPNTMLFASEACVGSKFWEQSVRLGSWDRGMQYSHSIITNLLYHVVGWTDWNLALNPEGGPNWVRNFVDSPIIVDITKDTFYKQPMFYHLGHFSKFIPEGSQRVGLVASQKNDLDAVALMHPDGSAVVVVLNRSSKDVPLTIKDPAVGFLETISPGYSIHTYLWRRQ

HL-60 = experiment: Cytotoxicity against human HL60 cells assessed as dead cells at 100 uM after 3 days by propidium iodide staining based flow cytometry; assay type: cell-based; details: hl-60, 72 h
Method in brief: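 HL60 cells exposed to compound at 100 µM for 3 days; cytotoxicity reported as percentage of dead cells.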

[2] = tested on: T2, Lysosomal acid glucosylceramidase (Homo sapiens), P04062 [N409S]; experiment: Activation of beta-glucocerebrosidase N370S mutant in Goucher lymphoblasts at 50 uM after 3 days relative to control
T2 sequence (whole entry): T1 sequence (P04062 whole entry) with N409S

SMILES | IC50 [1] | Activity (HL-60) | fold change (FC) [2]
CCCCCCCCCN1C[C@@H](O)[C@@H](O)[C@H](O)C1=O | 102 µM | 4.71% | 2
CCCN(CCC)CCN1C[C@@H](O)[C@@H](O)[C@H](O)C1=O | 253 µM | 3.45% | 3.9
CCCCCCCCCCN1C[C@@H](O)[C@@H](O)[C@H](O)C1=O | 46 µM | 5.19% | 2.1
O=C1NC[C@@H](O)[C@@H](O)[C@@H]1O | > 500 µM | 2.77% | –
CCCCCCCCN1C[C@@H](O)[C@@H](O)[C@H](O)C1=O | 175 µM | 3.51% | 6.2
O=C1[C@@H](O)[C@H](O)[C@@H](O)CN1CCCCCCO | > 500 µM | 3.44% | 1.8
O=C1[C@@H](O)[C@H](O)[C@H](O)CN1CCCCCCO | > 500 µM | 3.75% | 4.1
O=C1[C@@H](O)[C@H](O)[C@H](O)CN1Cc1ccccc1 | > 500 µM | 3.46% | 3.4
CCCCN1C[C@H](O)[C@@H](O)[C@H](O)[C@H]1CO | – | 2.69% | –
CCCCCCCCCCN1C[C@@H](O)[C@@H](O)C1=O | 285 µM | 6.69% | 1.5
CCCCN1C[C@@H](O)[C@@H](O)[C@H](O)C1=O | > 500 µM | 2.78% | –
O=C1[C@@H](O)[C@H](O)[C@H](O)CN1CCO | > 500 µM | 2.95% | –
CCCCCCCCN1C[C@@H](O)C(O)[C@H](O)C1 | > 500 µM | 3.55% | –
CCCCCCCCCCN1CC(NC(C)=O)[C@@H](O)C(O)C1=O (single isomer, unassigned) | > 500 µM | 7.58% | –
O=C1[C@H](O)[C@H](O)CN1CCCCCCO | > 500 µM | 3.57% | 1.8
O=C1[C@H](O)[C@H](O)[C@H](O)CN1CCCCCCO | > 500 µM | 3.23% | 2.5
CCCOCCCCCCN1C[C@@H](O)[C@@H](O)[C@H](O)C1=O | 127 µM | 4.33% | 3.6
CCCCCCCCCCN1C[C@@H](O)[C@@H](O)[C@@H](O)C1=O | 463 µM | 10.22% | 2.9
CCCCCCCCCCN1C[C@H](O)[C@@H](O)[C@H](O)C1=O | 295 µM | 11.2% | 2
CC(=O)NC1CN(CCCCCCO)C(=O)C(O)[C@@H]1O (single isomer, unassigned) | > 500 µM | 2.9% | 1.3
CCCOCCN1C[C@@H](O)[C@@H](O)[C@H](O)C1=O | > 500 µM | 2.39% | 3.8
